Measured values reported in paper PMC11700703 (Nature cardiovascular research, 2024).
“Also recorded” adds a separate entry of the source.

Experiments:
[1] = tested on: F1FO-ATP synthase (ATPase activity); experiment: F1FO-ATPase activity assay; type: biochemical, rat; conditions: P888 (2μM) co-incubation with cTnI (2μg); n=3 independent experiments
In short: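 Rat heart mitochondria (4 μg, solubilized) were captured on anti-ATP synthase antibody plates and co-incubated with recombinant human cTnI (2 μg) ± test peptide (2 μM). Absorbance was read over 120 min. Oligomycin served as negative control. n=3 independent experiments, each in 3–4 replicates; two-way ANOVA with Sidak correction.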

[2] = tested on: mitochondria of rat hearts after myocardial IR; experiment: Rat in vivo LAD ligation IR: mitochondrial oxygen consumption after IR; conditions: 3mg/kg IP at reperfusion, 24 hours after reperfusion, n=15
[3] = target: cTnI binding to immune-captured ATP synthase (UniProt P19429+P31399); experiment: Inhibition of cTnI binding to ATP synthase by ELISA; type: rat heart mitochondria; recombinant human cTnI; conditions: P888 2μM
In short: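 ELISA on anti-ATP synthase antibody plates blocked with 2% BSA. Plates were co-incubated with solubilized rat heart mitochondria (4 μg) and recombinant human cTnI (2 μg) ± test peptide (2 μM). After washing, bound cTnI was detected with HRP anti-cTnI antibody (1:5000, 1 h), then TMB, stopped with 2N sulfuric acid; absorbance at 450 nm.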

Sequence of cTnI binding to immune-captured ATP synthase (P19429 whole entry): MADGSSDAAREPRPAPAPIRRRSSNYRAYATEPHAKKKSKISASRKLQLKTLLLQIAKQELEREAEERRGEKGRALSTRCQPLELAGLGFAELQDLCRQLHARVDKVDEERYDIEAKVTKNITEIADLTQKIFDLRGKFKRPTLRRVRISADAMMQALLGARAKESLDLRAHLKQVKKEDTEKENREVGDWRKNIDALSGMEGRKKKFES
Sequence of cTnI binding to immune-captured ATP synthase (P31399 2-161 limits assumed): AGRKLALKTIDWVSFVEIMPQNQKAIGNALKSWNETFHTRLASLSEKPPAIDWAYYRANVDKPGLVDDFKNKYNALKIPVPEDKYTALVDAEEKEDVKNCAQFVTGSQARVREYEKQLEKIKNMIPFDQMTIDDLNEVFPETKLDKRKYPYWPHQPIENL

inhibition of cTnI binding to the immune-captured ATP synthase ([3]; cTnI (2μg), n=3): ~ 78%
Substance: A2GRKLALKTI11 [P888]
prevention of cTnI-induced increase in ATPase activity [1]: blocked the cTnI-induced increase in ATPase activity; also recorded: P888 co-incubation prevents this effect; also recorded: inhibited cTnI-induced increase in ATPase activity in vitro
mitochondrial respiration after IR [2]: no significant effect of P888 on mitochondrial function
inhibition of cTnI binding to ATP synthase ([3]; n=3, result in words): binding is inhibited in the presence of P888; also recorded: inhibited cTnI binding to ATP synthase
